Values joined by “and” are separate entries in the source; they are usually repeats but may differ in a detail not shown here. Equal values may be shown once.
Test system: Fibroblast
Experiment: Multiplex assay against human fibroblast
Assay type: toxicity, cell-based
Conditions: number of replicates 2
How it was run: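 Values for tubulin, mitochondrial-mass and membrane-permeability phenotypes are per cents of cells with healthy nuclei. These cells were identified by CellPathfinder machine-learning gating of live cells that had been stained at seeding with Hoechst33342, BioTracker Green Microtubule Cytoskeleton Dye, MitoTracker Red and Annexin V Alexa Fluor 680 and imaged on a CQ1 microscope at 37°C and 5% CO2 after compound addition. The gating first set Hoechst high-intensity objects apart from normal cells, then split normal cells into healthy, pyknosed or fragmented nuclei, and pyknosed cells into mitotic or apoptotic.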

[1] = 12 h, 1 µM, compound concentration 1 uM
[2] = 12 h, 10 µM, compound concentration 10 uM
[3] = 24 h, 1 µM, compound concentration 1 uM
[4] = 24 h, 10 µM, compound concentration 10 uM
[5] = 48 h, 1 µM, compound concentration 1 uM
[6] = 48 h, 10 µM, compound concentration 10 uM

Compound: CN1CCCN(C(=O)c2cccc(-c3ccc(/C=C4/C(=O)Nc5ccc(Cl)cc54)o3)c2)CC1
- Population Apoptotic (%) [1]: 43% and 41%
- Population Fragmented Nuclei (%) [1]: 4% and 3%
- Population Healthy Nuclei (%) [1]: 79% and 72%
- Population Hoechst High Intensity Objects (%) [1]: 0%
- Population Membrane Permeable-Phenotype (%) [1]: 4% and 1%
- Population Mitochondria Different-Phenotype (%) [1]: 2%
- Population Mitotic Cells (%) [1]: 56% and 58%
- Population Normal (%) [1]: 100%
- Population Pyknosed Nuclei (%) [1]: 16% and 24%
- Population Tubulin-Different-Phenotype (%) [1]: 20%
- Total Cell Count [1]: 283 and 162
- Population Apoptotic (%) [2]: 39% and 56%
- Population Fragmented Nuclei (%) [2]: 3% and 1%
- Population Healthy Nuclei (%) [2]: 8% and 3%
- Population Hoechst High Intensity Objects (%) [2]: 0%
- Population Mitochondria Different-Phenotype (%) [2]: 7% and 0%
- Population Mitotic Cells (%) [2]: 60% and 44%
- Population Normal (%) [2]: 99% and 100%
- Population Pyknosed Nuclei (%) [2]: 88% and 95%
- Population Tubulin-Different-Phenotype (%) [2]: 61% and 100%
- Total Cell Count [2]: 156 and 131
- Population Apoptotic (%) [3]: 48% and 54%
- Population Fragmented Nuclei (%) [3]: 4%
- Population Healthy Nuclei (%) [3]: 83% and 75%
- Population Hoechst High Intensity Objects (%) [3]: 0%
- Population Membrane Permeable-Phenotype (%) [3]: 5% and 3%
- Population Mitochondria Different-Phenotype (%) [3]: 3% and 8%
- Population Mitotic Cells (%) [3]: 51% and 45%
- Population Normal (%) [3]: 100%
- Population Pyknosed Nuclei (%) [3]: 12% and 20%
- Population Tubulin-Different-Phenotype (%) [3]: 25%
- Total Cell Count [3]: 271 and 164
- Population Apoptotic (%) [4]: 75% and 57%
- Population Fragmented Nuclei (%) [4]: 4% and 7%
- Population Healthy Nuclei (%) [4]: 17% and 13%
- Population Hoechst High Intensity Objects (%) [4]: 0%
- Population Membrane Permeable-Phenotype (%) [4]: 65% and 52%
- Population Mitochondria Different-Phenotype (%) [4]: 4% and 0%
- Population Mitotic Cells (%) [4]: 24% and 42%
- Population Normal (%) [4]: 100%
- Population Pyknosed Nuclei (%) [4]: 78%
- Population Tubulin-Different-Phenotype (%) [4]: 34% and 30%
- Total Cell Count [4]: 135 and 165
- Population Apoptotic (%) [5]: 62% and 80%
- Population Fragmented Nuclei (%) [5]: 8% and 7%
- Population Healthy Nuclei (%) [5]: 81% and 78%
- Population Hoechst High Intensity Objects (%) [5]: 0%
- Population Membrane Permeable-Phenotype (%) [5]: 4% and 8%
- Population Mitochondria Different-Phenotype (%) [5]: 1%
- Population Mitotic Cells (%) [5]: 37% and 19%
- Population Normal (%) [5]: 100% and 99%
- Population Pyknosed Nuclei (%) [5]: 10% and 13%
- Population Tubulin-Different-Phenotype (%) [5]: 20% and 17%
- Total Cell Count [5]: 269 and 155
- Population Apoptotic (%) [6]: 88% and 71%
- Population Fragmented Nuclei (%) [6]: 20% and 37%
- Population Healthy Nuclei (%) [6]: 26% and 18%
- Population Hoechst High Intensity Objects (%) [6]: 0%
- Population Membrane Permeable-Phenotype (%) [6]: 50% and 30%
- Population Mitochondria Different-Phenotype (%) [6]: 0%
- Population Mitotic Cells (%) [6]: 11% and 28%
- Population Normal (%) [6]: 100%
- Population Pyknosed Nuclei (%) [6]: 52% and 43%
- Population Tubulin-Different-Phenotype (%) [6]: 46% and 27%
- Total Cell Count [6]: 120 and 174

Compound: CN(C)CCN(Cc1ccc(-c2ccc(CNCCc3ccccc3)cc2)cc1)C(=O)CCC1CCCC1.Cl.Cl
- Population Apoptotic (%) [1]: 25% and 30%
- Population Fragmented Nuclei (%) [1]: 20% and 26%
- Population Healthy Nuclei (%) [1]: 56% and 57%
- Population Hoechst High Intensity Objects (%) [1]: 0%
- Population Membrane Permeable-Phenotype (%) [1]: 3% and 4%
- Population Mitochondria Different-Phenotype (%) [1]: 11% and 14%
- Population Mitotic Cells (%) [1]: 74% and 69%
- Population Normal (%) [1]: 100% and 99%
- Population Pyknosed Nuclei (%) [1]: 22% and 16%
- Population Tubulin-Different-Phenotype (%) [1]: 68% and 55%
- Total Cell Count [1]: 254 and 325
- Population Apoptotic (%) [2]: 84% and 86%
- Population Fragmented Nuclei (%) [2]: 4% and 8%
- Population Healthy Nuclei (%) [2]: 3% and 1%
- Population Hoechst High Intensity Objects (%) [2]: 2% and 0%
- Population Mitotic Cells (%) [2]: 15% and 13%
- Population Normal (%) [2]: 97% and 99%
- Population Pyknosed Nuclei (%) [2]: 92% and 90%
- Population Tubulin-Different-Phenotype (%) [2]: 50% and 100%
- Total Cell Count [2]: 199 and 160
- Population Apoptotic (%) [3]: 55% and 66%
- Population Fragmented Nuclei (%) [3]: 13% and 19%
- Population Healthy Nuclei (%) [3]: 67% and 68%
- Population Hoechst High Intensity Objects (%) [3]: 0%
- Population Membrane Permeable-Phenotype (%) [3]: 3% and 1%
- Population Mitochondria Different-Phenotype (%) [3]: 23% and 29%
- Population Mitotic Cells (%) [3]: 44% and 33%
- Population Normal (%) [3]: 99%
- Population Pyknosed Nuclei (%) [3]: 18% and 11%
- Population Tubulin-Different-Phenotype (%) [3]: 72% and 60%
- Total Cell Count [3]: 239 and 294
- Population Apoptotic (%) [4]: 87% and 90%
- Population Fragmented Nuclei (%) [4]: 6% and 12%
- Population Healthy Nuclei (%) [4]: 1%
- Population Hoechst High Intensity Objects (%) [4]: 1%
- Population Membrane Permeable-Phenotype (%) [4]: 33%
- Population Mitotic Cells (%) [4]: 12% and 9%
- Population Normal (%) [4]: 98%
- Population Pyknosed Nuclei (%) [4]: 92% and 85%
- Total Cell Count [4]: 199 and 156
- Population Apoptotic (%) [5]: 86% and 65%
- Population Fragmented Nuclei (%) [5]: 19% and 27%
- Population Healthy Nuclei (%) [5]: 74% and 66%
- Population Hoechst High Intensity Objects (%) [5]: 0%
- Population Membrane Permeable-Phenotype (%) [5]: 1%
- Population Mitochondria Different-Phenotype (%) [5]: 9% and 11%
- Population Mitotic Cells (%) [5]: 13% and 35%
- Population Normal (%) [5]: 100%
- Population Pyknosed Nuclei (%) [5]: 5% and 6%
- Population Tubulin-Different-Phenotype (%) [5]: 41% and 38%
- Total Cell Count [5]: 255 and 321
- Population Apoptotic (%) [6]: 83% and 93%
- Population Fragmented Nuclei (%) [6]: 12% and 22%
- Population Healthy Nuclei (%) [6]: 6% and 13%
- Population Hoechst High Intensity Objects (%) [6]: 0%
- Population Membrane Permeable-Phenotype (%) [6]: 8% and 14%
- Population Mitochondria Different-Phenotype (%) [6]: 41% and 19%
- Population Mitotic Cells (%) [6]: 16% and 7%
- Population Normal (%) [6]: 100%
- Population Pyknosed Nuclei (%) [6]: 81% and 63%
- Population Tubulin-Different-Phenotype (%) [6]: 50% and 76%
- Total Cell Count [6]: 200 and 157

Compound: COc1cc(Br)c(S(=O)(=O)Nc2ccc(C(F)(F)F)c(O[C@@H]3CCN(C)C3)c2)cc1OC
- Population Apoptotic (%) [1]: 54% and 48%
- Population Fragmented Nuclei (%) [1]: 13% and 15%
- Population Healthy Nuclei (%) [1]: 71% and 63%
- Population Hoechst High Intensity Objects (%) [1]: 0%
- Population Membrane Permeable-Phenotype (%) [1]: 3% and 4%
- Population Mitochondria Different-Phenotype (%) [1]: 0%
- Population Mitotic Cells (%) [1]: 45% and 51%
- Population Normal (%) [1]: 100% and 99%
- Population Pyknosed Nuclei (%) [1]: 14% and 21%
- Population Tubulin-Different-Phenotype (%) [1]: 8% and 14%
- Total Cell Count [1]: 161 and 215
- Population Apoptotic (%) [2]: 42% and 34%
- Population Fragmented Nuclei (%) [2]: 12% and 15%
- Population Healthy Nuclei (%) [2]: 61% and 63%
- Population Hoechst High Intensity Objects (%) [2]: 0%
- Population Membrane Permeable-Phenotype (%) [2]: 8% and 7%
- Population Mitochondria Different-Phenotype (%) [2]: 1% and 0%
- Population Mitotic Cells (%) [2]: 57% and 65%
- Population Normal (%) [2]: 100%
- Population Pyknosed Nuclei (%) [2]: 25% and 21%
- Population Tubulin-Different-Phenotype (%) [2]: 36% and 23%
- Total Cell Count [2]: 164 and 244
- Population Apoptotic (%) [3]: 50% and 65%
- Population Fragmented Nuclei (%) [3]: 12% and 16%
- Population Healthy Nuclei (%) [3]: 67% and 62%
- Population Hoechst High Intensity Objects (%) [3]: 0%
- Population Membrane Permeable-Phenotype (%) [3]: 6% and 7%
- Population Mitochondria Different-Phenotype (%) [3]: 0% and 3%
- Population Mitotic Cells (%) [3]: 50% and 34%
- Population Normal (%) [3]: 99% and 100%
- Population Pyknosed Nuclei (%) [3]: 19% and 20%
- Population Tubulin-Different-Phenotype (%) [3]: 13% and 16%
- Total Cell Count [3]: 157 and 207
- Population Apoptotic (%) [4]: 53% and 68%
- Population Fragmented Nuclei (%) [4]: 17% and 15%
- Population Healthy Nuclei (%) [4]: 63% and 69%
- Population Hoechst High Intensity Objects (%) [4]: 0%
- Population Membrane Permeable-Phenotype (%) [4]: 10% and 6%
- Population Mitochondria Different-Phenotype (%) [4]: 4% and 3%
- Population Mitotic Cells (%) [4]: 46% and 31%
- Population Normal (%) [4]: 100%
- Population Pyknosed Nuclei (%) [4]: 19% and 15%
- Population Tubulin-Different-Phenotype (%) [4]: 36% and 23%
- Total Cell Count [4]: 163 and 231
- Population Apoptotic (%) [5]: 66% and 76%
- Population Fragmented Nuclei (%) [5]: 11% and 18%
- Population Healthy Nuclei (%) [5]: 72% and 69%
- Population Hoechst High Intensity Objects (%) [5]: 0%
- Population Membrane Permeable-Phenotype (%) [5]: 5% and 4%
- Population Mitochondria Different-Phenotype (%) [5]: 1%
- Population Mitotic Cells (%) [5]: 33% and 24%
- Population Normal (%) [5]: 100%
- Population Pyknosed Nuclei (%) [5]: 15% and 12%
- Population Tubulin-Different-Phenotype (%) [5]: 10% and 7%
- Total Cell Count [5]: 154 and 204
- Population Apoptotic (%) [6]: 64% and 55%
- Population Fragmented Nuclei (%) [6]: 19% and 16%
- Population Healthy Nuclei (%) [6]: 71%
- Population Hoechst High Intensity Objects (%) [6]: 0%
- Population Membrane Permeable-Phenotype (%) [6]: 9% and 4%
- Population Mitochondria Different-Phenotype (%) [6]: 0% and 1%
- Population Mitotic Cells (%) [6]: 35% and 44%
- Population Normal (%) [6]: 100%
- Population Pyknosed Nuclei (%) [6]: 8% and 12%
- Population Tubulin-Different-Phenotype (%) [6]: 17% and 9%
- Total Cell Count [6]: 156 and 218

— ChEMBL document CHEMBL5303300, “EUbOPEN Chemogenomics Library - Multiplex” (2023)
